Drawing on ChEMBL document CHEMBL4673173, “Cyrene(TM) is a green alternative to DMSO as a solvent for antibacterial drug discovery against ESKAPE pathogens” (RSC Med Chem, 2020), this text covers MIC80 for nine compounds.

Values after ≈ are worked out from the molar mass of the structure shown. Where a name gives a salt, the structure may show the parent alone. Active and inactive are the calls of the source. The rule behind the calls is not given here. Bridge positions count the residues as written; N and C are the ends. Square brackets hold non-standard residues; d marks the D form. Peptide text beside a SMILES is read from it. * marks the point of attachment. X1 = CC[C@H](C)CCCCC(=O)*; Dab = NCC[C@H](N)C(=O)O

Experiment [1] deals with Klebsiella pneumoniae. In words: Antibacterial activity against Klebsiella pneumoniae ATCC 700603 by broth microdilution method. In kind it is functional. In short, it runs like this: (§1)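 Antibiotics were dissolved as stock solutions in either DMSO or Cyrene™, neat or mixed with water, at 5–10 mM (stock). Each drug was tested in parallel with both vehicles. Growth inhibition was read as MIC80 […]. NA means no activity at the highest concentration tested.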
A general note: Dilution methods test growth across graded concentrations, often in twofold steps.

For experiment [2], the system named is Pseudomonas aeruginosa. In words: Antibacterial activity against Pseudomonas aeruginosa […] by broth microdilution method. Type of experiment: functional. In short, it runs like this:
as §1

The subject of experiment [3] is Acinetobacter baumannii. Briefly: Antibacterial activity against Acinetobacter baumannii ATCC 19606 by broth microdilution method. In kind it is functional, ATCC 19606 = CIP 70.34 = JCM 6841. In short, it runs like this:
as §1

Experiment [4] has as its system Escherichia coli. In words: Antibacterial activity against Escherichia coli ATCC 25922 by broth microdilution method. In kind it is functional. In short, it runs like this:
as §1

In experiment [5] the test system is Enterococcus faecalis. In words: Antibacterial activity against Enterococcus faecalis ATCC 51299 by broth microdilution method. Type of experiment: functional. In short, it runs like this:
as §1

For experiment [6], the system named is Staphylococcus aureus. Briefly: Antibacterial activity against Staphylococcus aureus ATCC 43300 by broth microdilution method. Type of experiment: functional. Put shortly:
as §1

The subject of experiment [7] is Klebsiella pneumoniae. In words: Antibacterial activity against Klebsiella pneumoniae ATCC 700603 using cyrene as solvent by broth microdilution method. Type of experiment: functional.
The subject of experiment [8] is Klebsiella pneumoniae. Briefly: Antibacterial activity against Klebsiella pneumoniae ATCC 700603 using DMSO as solvent by broth microdilution method. In kind it is functional.
The test system of experiment [9] is Acinetobacter baumannii. In words: Antibacterial activity against Acinetobacter baumannii ATCC 19606 using cyrene as solvent by broth microdilution method. Type of experiment: functional. The conditions noted are these: ATCC 19606 = CIP 70.34 = JCM 6841.
The subject of experiment [10] is Acinetobacter baumannii. Briefly: Antibacterial activity against Acinetobacter baumannii ATCC 19606 using DMSO as solvent by broth microdilution method. In kind it is functional. Particulars: ATCC 19606 = CIP 70.34 = JCM 6841.
Experiment [11] has as its system Pseudomonas aeruginosa. Briefly: Antibacterial activity against Pseudomonas aeruginosa ATCC 27893 using cyrene as solvent by broth microdilution method. Type of experiment: functional.
For experiment [12], the system named is Pseudomonas aeruginosa. Briefly: Antibacterial activity against Pseudomonas aeruginosa ATCC 27893 using DMSO as solvent by broth microdilution method. Type of experiment: functional.
In experiment [13] the test system is Escherichia coli. In words: Antibacterial activity against Escherichia coli ATCC 25922 using cyrene as solvent by broth microdilution method. In kind it is functional.
Experiment [14] has as its system Escherichia coli. In words: Antibacterial activity against Escherichia coli ATCC 25922 using DMSO as solvent by broth microdilution method. In kind it is functional.
Experiment [15] deals with Enterococcus faecalis. Particulars: ATCC 51299.
The subject of experiment [16] is Staphylococcus aureus. The conditions noted are these: ATCC 43300.
Experiment [17] deals with Staphylococcus aureus. Particulars: ATCC 43300. This is another data set of the same source.
The test system of experiment [18] is Enterococcus faecalis. The conditions noted are these: ATCC 51299. This is another data set of the same source.
Experiment [19] concerns Enterococcus faecalis. Briefly: microbe, parasite or virus in culture. In kind it is functional. Particulars: ATCC 51299.
Experiment [20] deals with Staphylococcus aureus. In words: microbe, parasite or virus in culture. Type of experiment: functional. Particulars: ATCC 43300.
The test system of experiment [21] is Staphylococcus aureus. In words: microbe, parasite or virus in culture. Particulars: ATCC 43300. Type of experiment: functional. The source holds these as a separate data set.
The subject of experiment [22] is Enterococcus faecalis. In words: microbe, parasite or virus in culture. Type of experiment: functional. The conditions noted are these: ATCC 51299. This is another data set of the same source.
Experiment [23] relates to Klebsiella pneumoniae. The conditions noted are these: 700603.
Experiment [24] concerns Klebsiella pneumoniae. Particulars: 700603. The source holds these as a separate data set.
For experiment [25], the system named is Acinetobacter baumannii. Particulars: ATCC 19606 = CIP 70.34 = JCM 6841.
The subject of experiment [26] is Acinetobacter baumannii. Particulars: ATCC 19606 = CIP 70.34 = JCM 6841. The source holds these as a separate data set.
Experiment [27] has as its system Pseudomonas aeruginosa. Particulars: ATCC 27893.
The subject of experiment [28] is Pseudomonas aeruginosa. The conditions noted are these: ATCC 27893. This is another data set of the same source.
Experiment [29] relates to Escherichia coli. The conditions noted are these: ATCC 25922.
Experiment [30] has as its system Escherichia coli. The conditions noted are these: ATCC 25922. This is another data set of the same source.

Consider `O=C1CC[C@H]2CO[C@@H]1O2`, for which the MIC80 is 8 %v/v in the experiment on Klebsiella pneumoniae [1]; 8 %v/v in the experiment with Pseudomonas aeruginosa [2]; 8 %v/v in the experiment on Acinetobacter baumannii [3]; 5 %v/v against Escherichia coli [4]; 4 %v/v with Enterococcus faecalis [5]; 8 %v/v with Staphylococcus aureus [6].
In the case of `CC[C@H](C)CCCCC(=O)N[C@@H](CCN)C(=O)N[C@H](C(=O)N[C@@H](CCN)C(=O)N[C@H]1CCNC(=O)[C@H]([C@@H](C)O)NC(=O)[C@H](CCN)NC(=O)[C@H](CCN)NC(=O)[C@H](CC(C)C)NC(=O)[C@@H](Cc2ccccc2)NC(=O)[C@H](CCN)NC1=O)[C@@H](C)O` (X1-[Dab]T[Dab][Dab][Dab][dF]L[Dab][Dab]T; lactam 4-C), the MIC80 against Klebsiella pneumoniae [7] worked out at 1.6 µM (≈ 1.93 µg/mL); in the experiment with Klebsiella pneumoniae [8] it was 1.6 µM (≈ 1.93 µg/mL); in the experiment on Acinetobacter baumannii [9], 1.6 µM (≈ 1.93 µg/mL); against Acinetobacter baumannii [10], 1.6 µM (≈ 1.93 µg/mL); against Pseudomonas aeruginosa [11], 3.1 µM (≈ 3.73 µg/mL); against Pseudomonas aeruginosa [12] it was 3.1 µM (≈ 3.73 µg/mL). For the same compound, the MIC80 in the experiment with Escherichia coli [13] and in the experiment with Escherichia coli [14] was 1.6 µM (≈ 1.93 µg/mL) in each case. The MIC80 result in the experiment on Enterococcus faecalis [15], with Staphylococcus aureus [16], with Staphylococcus aureus [17] and with Enterococcus faecalis [18] was “inactive” throughout.
`O=C(O)c1cn(C2CC2)c2cc(N3CCNCC3)c(F)cc2c1=O` [CIPROFLOXACIN HYDROCHLORIDE]: the MIC80 against Klebsiella pneumoniae [7] was 0.39 µM; in the experiment on Klebsiella pneumoniae [8], 0.39 µM; in the experiment on Acinetobacter baumannii [9], 1.6 µM; in the experiment with Acinetobacter baumannii [10], 1.6 µM; with Pseudomonas aeruginosa [11] it was 0.39 µM; against Pseudomonas aeruginosa [12], 0.39 µM. Besides, the MIC80 with Enterococcus faecalis [19] amounted to 0.39 µM; against Staphylococcus aureus [20], 1.6 µM; against Staphylococcus aureus [21] it was 1.6 µM; with Enterococcus faecalis [22] it was 0.39 µM.
As to `C[S+](C)[O-]` [DIMETHYL SULFOXIDE], the MIC80 with Klebsiella pneumoniae [1] came to 16 %v/v; with Pseudomonas aeruginosa [2], 16 %v/v; against Acinetobacter baumannii [3], 16 %v/v; in the experiment with Escherichia coli [4], 10 %v/v; with Enterococcus faecalis [5], 8 %v/v; with Staphylococcus aureus [6], 16 %v/v.
Turning to `C[C@H]1COc2c(N3CCN(C)CC3)c(F)cc3c(=O)c(C(=O)O)cn1c23` [LEVOFLOXACIN], the MIC80 against Klebsiella pneumoniae [7] stood at 0.78 µM (≈ 0.282 µg/mL); with Klebsiella pneumoniae [8] it was 0.78 µM (≈ 0.282 µg/mL); in the experiment with Acinetobacter baumannii [9] it was 0.39 µM (≈ 0.141 µg/mL); against Acinetobacter baumannii [10], 0.39 µM (≈ 0.141 µg/mL); with Pseudomonas aeruginosa [11], 1.6 µM (≈ 0.578 µg/mL); in the experiment with Pseudomonas aeruginosa [12], 1.6 µM (≈ 0.578 µg/mL). For the same compound, the MIC80 amounted to 0.019 µM (≈ 0.00687 µg/mL) in the experiment with Escherichia coli [13]; 0.019 µM (≈ 0.00687 µg/mL) against Escherichia coli [14]; 0.19 µM (≈ 0.0687 µg/mL) in the experiment with Enterococcus faecalis [19]; 0.78 µM (≈ 0.282 µg/mL) against Staphylococcus aureus [20]; 0.78 µM (≈ 0.282 µg/mL) against Staphylococcus aureus [21]; 0.39 µM (≈ 0.141 µg/mL) with Enterococcus faecalis [22].
On to `CC1(C)S[C@@H]2[C@H](NC(=O)Cc3ccccc3)C(=O)N2[C@H]1C(=O)O` [PENICILLIN G SODIUM], for which the MIC80 against Staphylococcus aureus [20] and with Staphylococcus aureus [21] was 34 µM in each case. Also, the MIC80 entry in the experiment with Klebsiella pneumoniae [23], in the experiment with Klebsiella pneumoniae [24], in the experiment on Acinetobacter baumannii [25], with Acinetobacter baumannii [26], in the experiment on Pseudomonas aeruginosa [27] and in the experiment on Pseudomonas aeruginosa [28] was “inactive” throughout. Besides, the MIC80 result in the experiment with Escherichia coli [29], in the experiment with Escherichia coli [30], with Enterococcus faecalis [15] and in the experiment with Enterococcus faecalis [18] was “inactive” each time.
As to `CN(C)[C@@H]1C(O)=C(C(N)=O)C(=O)[C@@]2(O)C(O)=C3C(=O)c4c(O)cccc4[C@@](C)(O)[C@H]3C[C@@H]12` [TETRACYCLINE], the MIC80 against Acinetobacter baumannii [9] worked out at 12.5 µM (≈ 5.56 µg/mL); in the experiment with Acinetobacter baumannii [10] it was 25 µM (≈ 11.1 µg/mL); in the experiment on Pseudomonas aeruginosa [11], 25 µM (≈ 11.1 µg/mL); against Pseudomonas aeruginosa [12], 25 µM (≈ 11.1 µg/mL); against Escherichia coli [13], 3.13 µM (≈ 1.39 µg/mL); with Escherichia coli [14] it was 3.13 µM (≈ 1.39 µg/mL). In addition, the MIC80 in the experiment with Staphylococcus aureus [20] and against Staphylococcus aureus [21] was 0.78 µM (≈ 0.347 µg/mL) in each case. For the same compound, the MIC80 entry in the experiment on Klebsiella pneumoniae [23], with Klebsiella pneumoniae [24], in the experiment on Enterococcus faecalis [15] and in the experiment on Enterococcus faecalis [18] was “inactive” throughout.
Turning to `NC[C@H]1O[C@H](O[C@H]2[C@H](O)[C@@H](O[C@H]3O[C@H](CO)[C@@H](O)[C@H](N)[C@H]3O)[C@H](N)C[C@@H]2N)[C@H](N)C[C@@H]1O` [TOBRAMYCIN], the MIC80 is 13 µM (≈ 6.08 µg/mL) against Klebsiella pneumoniae [7]; 13 µM (≈ 6.08 µg/mL) against Klebsiella pneumoniae [8]; 3.1 µM (≈ 1.45 µg/mL) in the experiment with Acinetobacter baumannii [9]; 3.1 µM (≈ 1.45 µg/mL) against Acinetobacter baumannii [10]; 1.6 µM (≈ 0.748 µg/mL) against Pseudomonas aeruginosa [11]; 1.6 µM (≈ 0.748 µg/mL) in the experiment on Pseudomonas aeruginosa [12]. For the same compound, the MIC80 against Escherichia coli [13] and against Escherichia coli [14] was 0.78 µM (≈ 0.365 µg/mL) in each case. Also, the MIC80 entry in the experiment with Enterococcus faecalis [15], with Staphylococcus aureus [16], in the experiment with Staphylococcus aureus [17] and with Enterococcus faecalis [18] was “inactive” in each case.
`CN[C@H](CC(C)C)C(=O)N[C@H]1C(=O)N[C@@H](CC(N)=O)C(=O)N[C@H]2C(=O)N[C@H]3C(=O)N[C@H](C(=O)N[C@H](C(=O)O)c4cc(O)cc(O)c4-c4cc3ccc4O)[C@H](O)c3ccc(c(Cl)c3)Oc3cc2cc(c3O[C@@H]2O[C@H](CO)[C@@H](O)[C@H](O)[C@H]2O[C@H]2C[C@](C)(N)[C@H](O)[C@H](C)O2)Oc2ccc(cc2Cl)[C@H]1O` [VANCOMYCIN HYDROCHLORIDE]: the MIC80 in the experiment on Enterococcus faecalis [19] was 13 µM; in the experiment with Staphylococcus aureus [20] it was 0.39 µM; against Staphylococcus aureus [21] it was 0.39 µM; against Enterococcus faecalis [22] it was 13 µM. Also, the MIC80 entry with Klebsiella pneumoniae [23], with Klebsiella pneumoniae [24], with Acinetobacter baumannii [25], in the experiment with Acinetobacter baumannii [26], in the experiment on Pseudomonas aeruginosa [27] and in the experiment on Pseudomonas aeruginosa [28] was “inactive” in each case. Besides, the MIC80 result in the experiment on Escherichia coli [29] and in the experiment with Escherichia coli [30] was “inactive” in each case.
